Assay results collected from several papers.
Compare with care: the assays were run in different laboratories. pEC50, pIC50: −log10 of the molar value. Values after ≈ are worked out from the molar mass of the structure shown.

With `O=[N+]([O-])c1ccc(O)c2ncccc12` the pIC50 was 6.25 (Acinetobacter baumannii; microbial growth; 19606).
`CCCCOC(=O)N[C@H](C(=O)N1CCC[C@H]1C(=O)Nc1cccc(C#CC#Cc2cccc(NC(=O)[C@@H]3CCCN3C(=O)[C@@H](NC(=O)OCCCC)[C@@H](C)CC)c2)c1)[C@H](C)CC` gave a pEC50 of less than 5.00 (Hepatitis C virus; viral replication, inhibitor, luciferase; Huh-5-2, GETYPE1B; 72 h, replicon).
With `Cc1cn([C@H]2C[C@H](N=[N+]=[N-])[C@@H](CO)O2)c(=O)[nH]c1=O` the pEC50 was less than 5.00 (Hepatitis C virus; viral replication, inhibitor; Huh-7; replicon).
With `C[C@@]12COCO[C@@H]1CC[C@]1(C)[C@@H]2CC[C@@H]2CN(Cc3ccc(F)cc3)[C@@H](C3=CCOC3=O)C[C@H]21` the inhibition was 32% (unidentified human coronavirus; cytopathic effect; MRC5; 25 µM, 72 h).
With `CCCCCCC/C=C/C(=O)N1C(=O)/C(=C(\O)c2ccccc2)C(=O)C1CC(C)C` (stereo not shown) the MIC was greater than 200 µg/mL (Proteus mirabilis; microbial growth; ATCC25933).
`CCOC(=O)C=c1[nH]c(=O)c(=Cc2cn(-c3ccccc3)nc2-c2ccccc2)s1` gave an inhibition zone of 12 mm (Acinetobacter baumannii; microbial growth, well diffusion; 100000 µg/mL).
`CC(C)Oc1c(NC(=O)c2ccc(NC(=O)[C@H](CC(N)=O)NC(=O)c3ccc(NC(=O)c4ccc(C#N)cn4)cc3)cc2)ccc(C(=O)Nc2ccc(C(=O)O)cc2)c1O` has an MIC of 4 µg/mL (≈ 4.92 µM) (Proteus mirabilis; microbial growth; DSM4479).
The inhibition of `CC(C)CCN1C[C@H]2CC[C@@H]3[C@]4(C)COC(C)(C)O[C@@H]4CC[C@@]3(C)[C@@H]2C[C@@H]1C1=CCOC1=O` is reported as 22% (unidentified human coronavirus; cytopathic effect; MRC5; 25 µM, 72 h).
With `COc1cc(O)c(CC=C(C)C)c(O)c1C(=O)/C=C/c1ccc(O)cc1` the pIC50 was 6.11 (Leishmania tarentolae; parasite growth, resazurin; 48 h, promastigote).
`CCCCOC(=O)N[C@H](C(=O)N1CCC[C@H]1C(=O)Nc1ccc(C#CC#Cc2ccc(NC(=O)[C@@H]3CCCN3C(=O)[C@@H](NC(=O)OCCCC)C(C)C)cc2)cc1)C(C)C` gave a pEC50 of 6.04 (Hepatitis C virus; viral replication, inhibitor, luciferase; Huh-5-2, GETYPE1B; 72 h, replicon).
For `CCOC(=O)c1c(N)csc1-c1cn(-c2ccccc2)nc1-c1ccc(C)cc1`, the inhibition zone was 29 mm (Acinetobacter baumannii; microbial growth, well diffusion; 100000 µg/mL).
With `O=C(OC[C@H]1O[C@H](n2cnc3c(Cl)nc(Cl)nc32)[C@@H](F)[C@@H]1F)c1ccccc1` the EC90 was less than 10000 nM (Hepatitis C virus; viral replication, inhibitor; Huh-7; replicon).
With `CC(C)C[C@H](NC(=O)OCc1ccccc1)C(=O)N1CCC[C@H]1C(=O)Nc1ccc(C#CC#Cc2ccc(NC(=O)[C@@H]3CCCN3C(=O)[C@H](CC(C)C)NC(=O)OCc3ccccc3)cc2)cc1` the pEC50 was less than 5.00 (Hepatitis C virus; viral replication, inhibitor, luciferase; Huh-5-2, GETYPE1B; 72 h, replicon).
For `CC(=O)OC[C@@]1(C)[C@H]2CC[C@@H]3CN(Cc4cccs4)[C@@H](C4=CCOC4=O)C[C@H]3[C@]2(C)CC[C@H]1OC(C)=O`, the inhibition was 31.2% (unidentified human coronavirus; cytopathic effect; MRC5; 25 µM, 72 h).
The pEC50 of `CC(C)COC(=O)N[C@H](C(=O)N1CCC[C@H]1C(=O)Nc1ccc(C#CC#Cc2ccc(NC(=O)[C@@H]3CCCN3C(=O)[C@@H](NC(=O)OCC(C)C)C(C)C)cc2)cc1)C(C)C` is reported as less than 5.00 (Hepatitis C virus; viral replication, inhibitor, luciferase; Huh-5-2, GETYPE1B; 72 h, replicon).
For `CC1(C)OC[C@@]2(C)[C@H]3CC[C@@H]4CN(Cc5ccc(F)c(Cl)c5)[C@@H](C5=CCOC5=O)C[C@H]4[C@]3(C)CC[C@H]2O1`, the inhibition was 51.6% (unidentified human coronavirus; cytopathic effect; MRC5; 25 µM, 72 h).
